≈ marks a conversion by molar mass, not a printed value.
Columns and labels:
[1] = tested on: RAW264.7; assay: (§1) Cytotoxicity against mouse RAW264.7 cells assessed as cell survival rate at 10 uM; format: cell-based; conditions: raw264.7, 10 µM
[2] = Cytotoxicity against human HL7702 cells assessed as cell survival rate at 10 uM incubated for 24 hrs by MTT assay; format: cell-based; conditions: HL7702 (L02) cells, read-out: Activity
Summary of the method: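 HL-7702 human normal hepatic cells exposed to 10 μM compound for 24 h; viability measured by MTT assay and given as survival rate, mean ± SD of three experiments.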

[3] = tested on: RAW264.7; assay: Antiinflammatory activity in mouse RAW264.7 cells assessed as decrease in LPS-induced IL-6 secretion at 10 microM incubated for 30 mins followed by LPS stimulation and measured after 24 hrs by ELISA relative to control; format: functional; conditions: RAW264.7, 24.5 h, time 1470 min
Summary of the method: (§2)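 RAW264.7 cells in DMEM with 10% FBS at 37 °C, 5% CO₂; pretreated with 10 μM for 30 min, then LPS 0.5 μg/mL for 24 h. Medium TNF-α and IL-6 measured by ELISA and normalized to total protein of viable cells; percent inhibition, mean ± SD of three experiments.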

[4] = Aqueous kinetic solubility of compound at pH 7.4; format: physicochemical; conditions: read-out: Kinetic_solubility
[5] = Octanol-water partition coefficient, logP of compound; format: physicochemical
[6] = tested on: RAW264.7; assay: Antiinflammatory activity in mouse RAW264.7 cells assessed as decrease in LPS-induced TNF-alpha secretion at 10 microM incubated for 30 mins followed by LPS stimulation and measured after 24 hrs by ELISA relative to control; format: functional; conditions: RAW264.7, 24.5 h, time 1470 min; summary of the method: as §2
[7] = as §1; format: cell-based; conditions: RAW264.7 cells, read-out: Activity
[8] = Chemical stability of compound in PBS buffer containing 5% DMSO at pH 7.4 measured every 5 mins for 25 mins by UV-Vis absorption spectral analysis; format: physicochemical; conditions: pH 7.4, 25 min
Summary of the method: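 Compound diluted from 1 mM stock in phosphate buffer pH 7.4 containing 5% DMSO; UV-visible spectra recorded from 250 to 600 nm at 25 °C in a 1 cm quartz cuvette, every 5 min for 25 min.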

[9] = tested on: RAW264.7; assay: Antiinflammatory activity in mouse RAW264.7 cells assessed as decrease in LPS-induced TNF-alpha secretion incubated for 30 mins followed by LPS stimulation and measured after 24 hrs by ELISA; format: functional, cell-based; conditions: dose 1-10 µM, time 1470.0 min
Summary of the method: (§3)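 RAW264.7 cells seeded at 4.0×10^5/plate overnight; pretreated at 1, 2.5, 5 or 10 μM for 30 min, then with or without LPS 0.5 μg/mL for 24 h. Medium IL-6 and TNF-α measured by ELISA and normalized to total protein; percent of LPS control, mean ± SEM of three independent experiments.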

[10] = tested on: RAW264.7; assay: Antiinflammatory activity in mouse RAW264.7 cells assessed as decrease in LPS-induced IL-6 secretion incubated for 30 mins followed by LPS stimulation and measured after 24 hrs by ELISA; format: functional, cell-based; conditions: dose 1-10 µM, time 1470.0 min; summary of the method: as §3

| SMILES | solubility kinetic [4] [mg/mL] | logP [5] | Stabilty [8] | Activity [1] | viability at 24 h, 10 µM [2] [%] | inhibition at 10 µM [3] [%] | inhibition at 10 µM [6] [%] | viability at 10 µM [7] [%] | inhibition [9] | inhibition [10] |
| --- | --- | --- | --- | --- | --- | --- | --- | --- | --- | --- |
| C=CCc1cc(/C=C2\CN(C(=O)c3c(Cl)cccc3Cl)C/C(=C\c3ccc(O)c(CC=C)c3)C2=O)ccc1O | – | – | – | Non-Toxic | 79.6 | 79.6 | – | – | – | – |
| C=CCc1cc(/C=C2\CN(S(=O)(=O)c3ccccc3)C/C(=C\c3ccc(O)c(CC=C)c3)C2=O)ccc1O | – | – | – | – | 63.4 | 24.8 | – | < 70 | – | – |
| C=CCc1cc(/C=C/C(=O)/C=C/c2ccc(O)c(CC=C)c2)ccc1O | – | – | Stable | Non-Toxic | 73.3 | 59.6 | 7.15 | – | – | – |
| C=CCc1cc(/C=C2\CNC/C(=C\c3ccc(O)c(CC=C)c3)C2=O)ccc1O | – | – | – | Non-Toxic | 77.9 | 44.4 | – | – | – | – |
| C=CCc1cc(/C=C2\CN(C(=O)c3ccc(C)cc3)C/C(=C\c3ccc(O)c(CC=C)c3)C2=O)ccc1O | – | – | – | Non-Toxic | 70.1 | 81.5 | – | – | – | – |

Second part, led by results:

| solubility kinetic [4] [mg/mL] | logP [5] | Stabilty [8] | SMILES | Activity [1] | viability at 24 h, 10 µM [2] [%] | inhibition at 10 µM [3] [%] | inhibition at 10 µM [6] [%] | viability at 10 µM [7] [%] | inhibition [9] | inhibition [10] |
| --- | --- | --- | --- | --- | --- | --- | --- | --- | --- | --- |
| 19.4 (≈ 42.5 mM) | 3.21 | – | C=CCc1cc(/C=C2\CN(C3CC3)C/C(=C\c3ccc(N4CCOCC4)cc3)C2=O)ccc1O | – | 94.3 | 59.8 | 8.19 | – | – | – |
| – | 4.08 | – | C=CCc1cc(/C=C2\CN(C3CC3)C/C(=C\c3ccc(N(CC)CC)cc3)C2=O)ccc1O | – | 94 | 71.9 | 32.1 | – | – | – |
| – | 4.33 | – | C=CCc1cc(/C=C2\CN(C3CC3)C/C(=C\c3ccc(N4CCCC4)cc3)C2=O)ccc1O | – | 95.5 | 49.9 | 17.6 | – | – | – |
| – | – | Stable | C=CCc1cc(/C=C2\CN(C3CC3)C/C(=C\c3ccc(O)c(CC=C)c3)C2=O)ccc1O | Non-Toxic | 76.2 | 77.5 | 39.5 | – | Dose-dependent effect | Dose-dependent effect |
